Reference: ChEMBL document CHEMBL3297681, “Design, synthesis, and biological evaluations of tumor-targeting dual-warhead conjugates for a taxoid-camptothecin combination chemotherapy” (J Med Chem, 2014)

Assays:
MX1 [1] = test: Cytotoxicity against human MX1 cells overexpressing biotin receptor assessed as growth inhibition after 72 hrs by MTT assay; format: functional, cell-based
Procedure, shortened: (§1)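 Continuous 72 h exposure at 37 °C. Cells were seeded at 0.5–1.5 × 10^4 per well, and adherent lines were left to settle overnight before the medium was refreshed. DMSO was ≤1%. Read-out was MTT (0.5 mg/mL, 3 h), with formazan dissolved in 0.1 N HCl/2-propanol plus 10% Triton X-100 and absorbance read at 570 nm. IC50 came from a four-parameter logistic fit, in triplicate.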

MCF7 [2] = test: Cytotoxicity against human MCF7 cells overexpressing biotin receptor assessed as growth inhibition after 72 hrs by MTT assay; format: functional, cell-based; procedure, shortened: as §1
[3] = Cytotoxicity against human WI38 cells assessed as growth inhibition after 72 hrs by MTT assay; details: WI-38, 72 h
[4] = Cytotoxicity against mouse ID8 cells overexpressing biotin receptor assessed as growth inhibition after 72 hrs by MTT assay; format: functional, cell-based; procedure, shortened: as §1
L1210 [5] = test: Cytotoxicity against mouse L1210 cells overexpressing biotin receptor assessed as growth inhibition after 72 hrs by MTT assay; details: L1210, 72 h
MX1 [6] = test: Cytotoxicity against human MX1 cells overexpressing biotin receptor assessed as growth inhibition after 24 hrs by MTT assay; format: functional, cell-based
Procedure, shortened: (§2)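 Conjugate was incubated with cells for 24 h at 37 °C, then removed by PBS washing. GSH-OEt (6 equiv to conjugate) in medium was added to release drug, followed by a further 48 h at 37 °C (72 h total). Read-out was MTT at 570 nm. IC50 came from a four-parameter logistic fit, in triplicate.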

MCF7 [7] = test: Cytotoxicity against human MCF7 cells overexpressing biotin receptor assessed as growth inhibition after 24 hrs by MTT assay; format: functional, cell-based; procedure, shortened: as §2
MCF7 [8] = test: Drug uptake in human MCF7 cells at 10 uM after 10 hrs by confocal fluorescence microscopy analysis; format: ADME, cell-based; details: mcf7, 10 h
Procedure, shortened: (§3)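 Cells were incubated with 10 μM conjugate at 37 °C for 10 h, washed thoroughly, and resuspended in PBS. Internalization was imaged by confocal microscopy using camptothecin's intrinsic fluorescence.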

[9] = Cytotoxicity against mouse ID8 cells overexpressing biotin receptor assessed as growth inhibition after 24 hrs by MTT assay; format: functional, cell-based
[10] = Drug uptake in mouse ID8 cells at 10 uM after 10 hrs by confocal fluorescence microscopy analysis; format: ADME, cell-based; details: id8, 10 h; procedure, shortened: as §3
L1210 [11] = test: Cytotoxicity against mouse L1210 cells overexpressing folate receptor assessed as growth inhibition after 24 hrs by MTT assay; format: functional, cell-based; procedure, shortened: as §2
L1210 [12] = test: Cytotoxicity against mouse L1210 cells overexpressing folate receptor assessed as growth inhibition after 72 hrs by MTT assay; format: functional, cell-based; procedure, shortened: as §1
[13] = Cytotoxicity against human WI38 cells overexpressing biotin receptor assessed as growth inhibition after 72 hrs by MTT assay; format: functional, cell-based; details: wi-38; procedure, shortened: as §1
MX1 [14] = test: Cytotoxicity against human MX1 cells overexpressing biotin receptor assessed as growth inhibition at 1:1 compound to camptothecin ratio after 72 hrs by MTT assay in presence of camptothecin; format: functional, cell-based; details: MX1, 72 h
Procedure, shortened: (§4)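 Cells were exposed simultaneously to an equimolar taxoid/camptothecin mixture for 72 h at 37 °C. Viability was read by MTT (0.5 mg/mL, 3 h, absorbance 570 nm). IC50 came from a four-parameter logistic fit of viability against concentration, in triplicate.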

MCF7 [15] = test: Cytotoxicity against human MCF7 cells overexpressing biotin receptor assessed as growth inhibition pretreated for 24 hrs with camptothecin then incubated for 48 hrs by MTT assay in presence of camptothecin; format: functional, cell-based
Procedure, shortened: (§5)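 Cells were seeded at 8000–10000 per well and preincubated 24 h. Camptothecin serial dilutions were given first for 24 h at 37 °C. An equimolar amount of taxoid was then added for a further 48 h at 37 °C. Viability was read by MTT at 570 nm, and IC50 came from a four-parameter logistic fit, in triplicate.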

MX1 [16] = test: Cytotoxicity against human MX1 cells overexpressing biotin receptor assessed as growth inhibition treated for 24 hrs then incubated 48 hrs with camptothecin by MTT assay in presence of camptothecin; format: functional, cell-based
Procedure, shortened: (§6)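 Cells were seeded at 8000–10000 per well and preincubated 24 h. Taxoid was given first for 24 h at 37 °C. An equimolar amount of camptothecin was then added for another 48 h at 37 °C. Viability was read by MTT at 570 nm, and IC50 came from a four-parameter logistic fit, in triplicate.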

L1210 [17] = test: Cytotoxicity against mouse L1210 cells overexpressing folate receptor assessed as growth inhibition pretreated for 24 hrs with camptothecin then incubated for 48 hrs by MTT assay in presence of camptothecin; format: functional, cell-based; procedure, shortened: as §5
L1210 [18] = test: Cytotoxicity against mouse L1210 cells overexpressing folate receptor assessed as growth inhibition treated for 24 hrs then incubated 48 hrs with camptothecin by MTT assay in presence of camptothecin; format: functional, cell-based; procedure, shortened: as §6
[19] = Cytotoxicity against mouse ID8 cells overexpressing biotin receptor assessed as growth inhibition treated for 24 hrs then incubated 48 hrs with camptothecin by MTT assay in presence of camptothecin; format: functional, cell-based; procedure, shortened: as §6
MCF7 [20] = test: Cytotoxicity against human MCF7 cells overexpressing biotin receptor assessed as growth inhibition at 1:1 compound to camptothecin ratio after 72 hrs by MTT assay in presence of camptothecin; format: functional, cell-based; details: MCF7, 72 h; procedure, shortened: as §4
[21] = Cytotoxicity against mouse ID8 cells overexpressing biotin receptor assessed as growth inhibition pretreated for 24 hrs with camptothecin then incubated for 48 hrs by MTT assay in presence of camptothecin; format: functional, cell-based; procedure, shortened: as §5
MX1 [22] = test: Cytotoxicity against human MX1 cells overexpressing biotin receptor assessed as growth inhibition pretreated for 24 hrs with camptothecin then incubated for 48 hrs by MTT assay in presence of camptothecin; format: functional, cell-based; procedure, shortened: as §5
L1210 [23] = test: Cytotoxicity against mouse L1210 cells overexpressing folate receptor assessed as growth inhibition at 1:1 compound to camptothecin ratio after 72 hrs by MTT assay in presence of camptothecin; format: functional, cell-based; details: L1210, 72 h; procedure, shortened: as §4
[24] = Cytotoxicity against mouse ID8 cells overexpressing biotin receptor assessed as growth inhibition at 1:1 compound to camptothecin ratio after 72 hrs by MTT assay in presence of camptothecin; format: functional, cell-based; details: ID8, 72 h; procedure, shortened: as §4
MCF7 [25] = test: Cytotoxicity against human MCF7 cells overexpressing biotin receptor assessed as growth inhibition treated for 24 hrs then incubated 48 hrs with camptothecin by MTT assay in presence of camptothecin; format: functional, cell-based; procedure, shortened: as §6

SMILES | IC50 (MX1 [1]; Homo sapiens, MX1, 72 h) | IC50 (MCF7 [2]; Homo sapiens, MCF7, 72 h) | IC50 [3] | IC50 ([4]; Mus musculus, ID8, 72 h) | IC50 (L1210 [5]) | IC50 (MX1 [6]; mx1) | IC50 (MCF7 [7]; mcf7) | IC50 (L1210 [12]) | IC50 (MX1 [1]; mx1) | IC50 ([9]; id8) | IC50 (MCF7 [2]; mcf7) | IC50 (L1210 [11]; l1210) | IC50 [13] | IC50 ([4]; id8) | also measured
CC[C@@]1(O)C(=O)OCc2c1cc1n(c2=O)Cc2cc3ccccc3nc2-1 [CAMPTOTHECIN] | 1700 nM | 65.1 nM | 786 nM | 474 nM | 510 nM | – | – | – | – | – | – | – | – | – | –
CC[C@@]1(OC(=O)Cc2ccccc2SSC(C)CCC(=O)NCCOCCOCCOCCn2cc(CNc3nc(NCCNC(=O)CCC(C)SSc4ccccc4CC(=O)O[C@@H](C(=O)O[C@H]4C[C@@]5(O)[C@@H](OC(=O)c6ccccc6)[C@@H]6[C@]7(OC(C)=O)CCO[C@@H]7C[C@H](O)[C@@]6(C)C(=O)[C@H](OC(=O)C6CC6)C(=C4C)C5(C)C)[C@H](C=C(C)C)NC(=O)OC(C)(C)C)nc(NCCOCCOCCOCCNC(=O)CCCC[C@@H]4SC[C@@H]5NC(=O)N[C@@H]54)n3)nn2)C(=O)OCc2c1cc1n(c2=O)Cc2cc3ccccc3nc2-1 (stereo not given in full) | 51.7 nM | 19 nM | 742 nM | 23.4 nM | 39.1 nM | – | – | – | – | – | – | – | – | – | IC50 (MX1 [6]; Homo sapiens, MX1, 24 h): 9.8 nM; IC50 (MCF7 [7]; Homo sapiens, MCF7, 24 h): 3.2 nM; Drug uptake (MCF7 [8]): Active; IC50 ([9]; Mus musculus, ID8, 24 h): 5.7 nM; Drug uptake [10]: Active; IC50 (L1210 [11]; Mus musculus, L1210, 24 h): 7.4 nM
CC[C@@]1(OC(=O)CCC(=O)NCCOCCOCCOCCn2cc(CNc3nc(NCCNC(=O)CCC(C)SSc4ccccc4CC(=O)O[C@@H](C(=O)O[C@H]4C[C@@]5(O)[C@@H](OC(=O)c6ccccc6)[C@@H]6[C@]7(OC(C)=O)CCO[C@@H]7C[C@H](O)[C@@]6(C)C(=O)[C@H](OC(=O)C6CC6)C(=C4C)C5(C)C)[C@H](C=C(C)C)NC(=O)OC(C)(C)C)nc(NCCOCCOCCOCCNC(=O)CCCC[C@@H]4SC[C@@H]5NC(=O)N[C@@H]54)n3)nn2)C(=O)OCc2c1cc1n(c2=O)Cc2cc3ccccc3nc2-1 (stereo not given in full) | – | – | – | – | – | 20.8 nM | 9.4 nM | 42.5 nM | 65.1 nM | 10.3 nM | 21.1 nM | 13.7 nM | 868 nM | 25.6 nM | –
CC(=O)O[C@@]12CCO[C@@H]1C[C@H](O)[C@@]1(C)C(=O)[C@H](OC(=O)C3CC3)C3=C(C)[C@@H](OC(=O)[C@H](OC(=O)Cc4ccccc4SSC(C)CCC(=O)NCCNc4nc(NCCOCCOCCOCCNC(=O)CCCC[C@@H]5SC[C@@H]6NC(=O)N[C@@H]65)nc(NCc5cn(CCOCCOCCOCCNC(=O)CCC(C)SSc6ccccc6CC(=O)Oc6ccccc6)nn5)n4)[C@H](C=C(C)C)NC(=O)OC(C)(C)C)C[C@@](O)([C@@H](OC(=O)c4ccccc4)[C@H]21)C3(C)C (stereo not given in full) | – | – | – | – | – | 23.6 nM | 9.9 nM | 50.9 nM | 66.9 nM | 15.6 nM | 23.1 nM | 14.4 nM | 941 nM | 26.7 nM | –
CC(=O)O[C@@]12CCO[C@@H]1C[C@H](O)[C@@]1(C)C(=O)[C@H](OC(=O)C3CC3)C3=C(C)[C@@H](OC(=O)[C@H](O)[C@H](C=C(C)C)NC(=O)OC(C)(C)C)C[C@@](O)([C@@H](OC(=O)c4ccccc4)[C@H]21)C3(C)C | 2.01 nM | 0.44 nM | 5.89 nM | 1.11 nM | 2.14 nM | – | – | – | – | – | – | – | – | – | IC50 (MX1 [14]): 1.88 nM; IC50 (MCF7 [15]): 79.2 nM; IC50 (MX1 [16]): 1.98 nM; IC50 (L1210 [17]): 949 nM; IC50 (L1210 [18]): 3.51 nM; IC50 [19]: 0.96 nM; IC50 (MCF7 [20]): 0.4 nM; IC50 [21]: 110 nM; IC50 (MX1 [22]): > 5 µM; IC50 (L1210 [23]): 4.14 nM; IC50 [24]: 1.02 nM; IC50 (MCF7 [25]): 0.33 nM
CC[C@@]1(OC(=O)Cc2ccccc2SSC(C)CCC(=O)NCCOCCOCCOCCn2cc(CNc3nc(NCCNC(=O)CCC(C)SSc4ccccc4CC(=O)Oc4ccccc4)nc(NCCOCCOCCOCCNC(=O)CCCC[C@@H]4SC[C@@H]5NC(=O)N[C@@H]54)n3)nn2)C(=O)OCc2c1cc1n(c2=O)Cc2cc3ccccc3nc2-1 (stereo not given in full) | – | – | – | – | – | > 5000 nM | 538 nM | 319 nM | > 5000 nM | 2390 nM | 1260 nM | 177 nM | 1440 nM | > 5000 nM | –
